From ChEMBL document CHEMBL2086336, “Small molecule suppression of carbapenem resistance in NDM-1 producing Klebsiella pneumoniae” (ACS Med Chem Lett, 2012)
The source made the active and inactive calls.

Tests used:
Klebsiella pneumoniae [1] = experiment: Potentiation of imipenem antibacterial activity against Klebsiella pneumoniae BAA 2146 expressing NDM-1 assessed as reduction in imipenem MIC at 50 uM after 16 hrs by broth microdilution technique; assay type: functional
Summary of the method: (§1)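 Modified broth microdilution: imipenem or meropenem MIC measured in CAMHB supplemented with a fixed concentration of the 2-AI compound. Fold reduction is taken against the carbapenem MIC without compound.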

Klebsiella pneumoniae [2] = experiment: Antibacterial activity against Klebsiella pneumoniae BAA 2146 expressing NDM-1 after 16 hrs by broth microdilution technique; assay type: functional; conditions: BAA 2146, 16 h
Summary of the method: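 MIC of the 2-AI compound alone, determined by modified broth microdilution in cation-adjusted Mueller Hinton broth (CAMHB).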

Klebsiella pneumoniae [3] = experiment: Potentiation of meropenem antibacterial activity against Klebsiella pneumoniae BAA 2146 expressing NDM-1 assessed as reduction in meropenem MIC at 50 uM after 16 hrs by broth microdilution technique; assay type: functional, organism-based; summary of the method: as §1
Klebsiella pneumoniae [4] = experiment: Antibacterial activity against Klebsiella pneumoniae BAA 2146 expressing NDM-1 assessed as intact to permeabilized cell membrane ratio at 50 uM after 1 hr by SYTO9/PI-based fluorimetry relative to control; assay type: functional
Summary of the method: (§2)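 Membrane damage was measured by Baclight assay after 1 h exposure of the NDM-1 strain to compound. The intact/permeabilized membrane ratio is expressed as % of DMSO-only treated control bacteria.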

Klebsiella pneumoniae [5] = experiment: Potentiation of carbapenem antibacterial activity against Klebsiella pneumoniae BAA 2146 expressing NDM-1 assessed as reduction in carbapenem MIC at 50 uM after 16 hrs by broth microdilution technique; assay type: functional
Summary of the method: (§3)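 Modified broth microdilution in cation-adjusted Mueller Hinton broth. The adjuvant's own MIC is measured first in CAMHB. Antibiotic MICs (imipenem/meropenem, or cefotaxime for the ESBL strain) are then determined in CAMHB supplemented with the 2-aminoimidazole at a fixed concentration of ≤30% of its own MIC. Reduction is reported as fold change versus the antibiotic MIC without adjuvant.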

Klebsiella pneumoniae [6] = experiment: Potentiation of imipenem antibacterial activity against Klebsiella pneumoniae BAA 2146 expressing NDM-1 assessed as reduction in imipenem MIC at 30 uM after 16 hrs by broth microdilution technique; assay type: functional; summary of the method: as §1
Klebsiella pneumoniae [7] = experiment: Potentiation of meropenem antibacterial activity against Klebsiella pneumoniae BAA 2146 expressing NDM-1 assessed as reduction in meropenem MIC at 30 uM after 16 hrs by broth microdilution technique; assay type: functional; summary of the method: as §1
Klebsiella pneumoniae [8] = experiment: Potentiation of imipenem antibacterial activity against Klebsiella pneumoniae BAA 2146 expressing NDM-1 assessed as reduction in imipenem MIC at 40 uM after 16 hrs by broth microdilution technique; assay type: functional
Klebsiella pneumoniae [9] = experiment: Potentiation of imipenem antibacterial activity against Klebsiella pneumoniae BAA 2146 expressing NDM-1 assessed as increase in log reduction in CFU of imipenem at 30 uM at 4 to 16 hrs relative to control; assay type: functional, organism-based
Summary of the method: (§4)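 Time-kill: cultures grown in CAMHB with imipenem (2–32 μg/mL) with or without 30 μM compound. Bacteria were plated at time points up to 16 h and viable CFU enumerated. Log reduction in CFU/mL is relative to untreated control; ≥2 log₁₀ drop versus antibiotic alone counted as synergy.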

Klebsiella pneumoniae [10] = experiment: Potentiation of imipenem antibacterial activity against Klebsiella pneumoniae BAA 2146 expressing NDM-1 assessed as decreased regrowth at 30 uM at 4 to 16 hrs relative to control; assay type: functional, organism-based
Summary of the method: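 Time-kill: K. pneumoniae BAA-2146 (NDM-1) grown in CAMHB with imipenem (2, 8 or 32 μg/mL in figure; 16 and 4 μg/mL also reported) with or without additive at 30 μM. Viable CFU counted by plating at time points up to 16 h; log reduction in CFU/mL versus untreated control. Synergy defined as ≥2 log10 CFU decrease versus antibiotic alone.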

Klebsiella pneumoniae [11] = experiment: Antibacterial activity against Klebsiella pneumoniae BAA 2146 expressing NDM-1 assessed as reduction in CFU at 30 uM after 16 hrs relative to control; assay type: functional, organism-based; summary of the method: as §4
Klebsiella pneumoniae [12] = experiment: Potentiation of imipenem antibacterial activity against Klebsiella pneumoniae BAA 1705 expressing KPC-2 assessed as reduction in imipenem MIC at 30 uM after 16 hrs by broth microdilution technique; assay type: functional; summary of the method: as §3
Klebsiella pneumoniae [13] = experiment: Potentiation of cefotaxime antibacterial activity against Klebsiella pneumoniae ATCC 700603 expressing extended spectrum beta-lactamase assessed as reduction in cefotaxime MIC at 30 uM after 16 hrs by broth microdilution technique; assay type: functional; summary of the method: as §3
Klebsiella pneumoniae [14] = experiment: Antibacterial activity against Klebsiella pneumoniae BAA 2146 expressing NDM-1 assessed as intact to permeabilized cell membrane ratio at 30 uM after 1 hr by SYTO9/PI-based fluorimetry relative to control; assay type: functional; summary of the method: as §2
[15] = Hemolytic activity against defibrinated sheep blood after 1 hr by UV-spectrophotometry; assay type: ADME, tissue-based, Ovis aries; conditions: read-out: HD50
Summary of the method: (§5)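 Hemolysis was tested on mechanically defibrinated sheep blood. Lysis is expressed relative to a positive control. HD₅₀ is the concentration lysing 50% of cells versus that control.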

[16] = Hemolytic activity against defibrinated sheep blood at 30 uM after 1 hr by UV-spectrophotometry relative to control; assay type: ADME, tissue-based, Ovis aries; conditions: read-out: Activity; summary of the method: as §5

SMILES | MIC (Klebsiella pneumoniae [2]) [µM] | Activity (Klebsiella pneumoniae [1]) | Activity (Klebsiella pneumoniae [3]) | also measured
CCCCCCc1ccc(-c2nc(N)[nH]c2Cc2ccccc2)cc1.Cl | > 200 | inactive | inactive | 
CCCCCCCc1ccc(-c2c[nH]c(N)n2)cc1.Cl | 200 |  |  | Activity (Klebsiella pneumoniae [4]): 21.2%; fold change (FC) (Klebsiella pneumoniae [5]): 2
CCCCCCc1ccc(-c2c[nH]c(N)n2)cc1.Cl | 100 |  |  | fold change (FC) (Klebsiella pneumoniae [6]): 16; fold change (FC) (Klebsiella pneumoniae [7]): 16; fold change (FC) (Klebsiella pneumoniae [8]): 64; fold change (FC) (Klebsiella pneumoniae [1]): 256; Activity (Klebsiella pneumoniae [9]): Active; Activity (Klebsiella pneumoniae [10]): Active; Activity (Klebsiella pneumoniae [11]): inactive; fold change (FC) (Klebsiella pneumoniae [12]): 16; fold change (FC) (Klebsiella pneumoniae [13]): 8; Activity (Klebsiella pneumoniae [14]): 8.5%; HC50 at 1 h [15]: > 500 µM; hemolysis at 1 h, 30 µM [16]: 2.5%
CC(C)(C)c1ccc(-c2c[nH]c(N)n2)cc1.Cl | 200 |  |  | 
CCCCCc1ccc(-c2c[nH]c(N)n2)cc1.Cl | 100 |  |  | 
CCCCc1ccc(-c2c[nH]c(N)n2)cc1.Cl | 200 |  |  | 
CCCCCCc1ccc(-c2nc(N)[nH]c2-c2ccc3ccccc3c2)cc1.Cl | > 200 | inactive | inactive | 

Now from value to compound, other results behind:

MIC (Klebsiella pneumoniae [2]) [µM] | SMILES | Activity (Klebsiella pneumoniae [1]) | Activity (Klebsiella pneumoniae [3]) | also measured
> 200 | CCCCCCc1ccc(-c2nc(N)[nH]c2-c2ccccc2)cc1.Cl | inactive | inactive | 
100 | CCCCCCc1ccc(-c2nc(N)[nH]c2C)cc1.Cl |  |  | fold change (FC) (Klebsiella pneumoniae [6]): 8; fold change (FC) (Klebsiella pneumoniae [7]): 8
100 | CCCCCCc1ccc(-c2nc(N)[nH]c2CCC)cc1.Cl |  |  | 
> 200 | CCCCCCc1ccc(-c2nc(N)[nH]c2CCCCCC)cc1.Cl |  |  | Activity (Klebsiella pneumoniae [6]; 50 uM, in the assay text read “at 50 uM” for “at 30 uM”): inactive; fold change (FC) (Klebsiella pneumoniae [7]): 2; Activity (Klebsiella pneumoniae [14]): 8.13%
> 200 | Cl.Nc1nc(-c2ccc(-c3ccccc3)cc2)c[nH]1 |  |  | 
200 | CCCCCCc1ccc(-c2nc(N)[nH]c2CC(C)C)cc1.Cl | inactive | inactive | 
